According to ChEMBL document CHEMBL2375213, “Synthesis and anticancer activity of novel spiro-isoxazoline and spiro-isoxazolidine derivatives of α-santonin” (Eur J Med Chem, 2013):

Experiments:
[1] = tested on: PC-3; assay: Antiproliferative activity against human PC3 cells after 48 hrs by sulforhodamine B assay; format: functional, cell-based; settings: PC-3, 48 h
[2] = tested on: HEp-2; assay: Antiproliferative activity against human Hep2 cells after 48 hrs by sulforhodamine B assay; format: functional, cell-based; settings: HEp-2, 48 h
[3] = tested on: PC-3; assay: Cell cycle arrest in human PC3 cells assessed as accumulation at subG1 phase at 1 uM after 24 hrs by propidium iodide staining-based FACS flow cytometric analysis (reference value: 13.1%); format: functional
How it was run: (§1)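 PC-3 cells (1×10^6/well) exposed 24 h to test agent at 1, 5 or 10 μM. Cells washed twice in ice-cold PBS, fixed in 70% ethanol for 30 min, then treated with RNase A (0.1 mg/mL, 37 °C, 30 min). Propidium iodide staining 30 min on ice in the dark. DNA content read by flow cytometry with 488 nm excitation and doublet discrimination, 10,000 events.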

[4] = tested on: PC-3; assay: Cell cycle arrest in human PC3 cells assessed as accumulation at G0/G1 phase at 5 uM after 24 hrs by propidium iodide staining-based FACS flow cytometric analysis (reference value: 68.2%); format: functional; how it was run: as §1
[5] = tested on: PC-3; assay: Cell cycle arrest in human PC3 cells assessed as accumulation at subG1 phase at 10 uM after 24 hrs by propidium iodide staining-based FACS flow cytometric analysis (reference value: 13.1%); format: functional; how it was run: as §1
[6] = tested on: PC-3; assay: Cell cycle arrest in human PC3 cells assessed as accumulation at M phase at 10 uM after 24 hrs by propidium iodide staining-based FACS flow cytometric analysis (reference value: 3%); format: functional; how it was run: as §1
[7] = tested on: PC-3; assay: Cell cycle arrest in human PC3 cells assessed as accumulation at G0/G1 phase at 10 uM after 24 hrs by propidium iodide staining-based FACS flow cytometric analysis (reference value: 68.2%); format: functional; how it was run: as §1
[8] = tested on: PC-3; assay: Cell cycle arrest in human PC3 cells assessed as accumulation at subG1 phase at 5 uM after 24 hrs by propidium iodide staining-based FACS flow cytometric analysis (reference value: 13.1%); format: functional; how it was run: as §1
[9] = tested on: PC-3; assay: Cell cycle arrest in human PC3 cells assessed as accumulation at subG1 phase after 24 hrs by propidium iodide staining-based FACS flow cytometric analysis; format: functional; how it was run: as §1
[10] = tested on: PC-3; assay: Cell cycle arrest in human PC3 cells assessed as accumulation at M phase at 1 uM after 24 hrs by propidium iodide staining-based FACS flow cytometric analysis (reference value: 3%); format: functional; how it was run: as §1
[11] = tested on: PC-3; assay: Cell cycle arrest in human PC3 cells assessed as accumulation at S phase at 1 uM after 24 hrs by propidium iodide staining-based FACS flow cytometric analysis (reference value: 8.5%); format: functional; how it was run: as §1
[12] = tested on: PC-3; assay: Cell cycle arrest in human PC3 cells assessed as accumulation at S phase at 5 uM after 24 hrs by propidium iodide staining-based FACS flow cytometric analysis (reference value: 8.5%); format: functional; how it was run: as §1
[13] = tested on: A549; assay: Antiproliferative activity against human A549 cells after 48 hrs by sulforhodamine B assay; format: functional, cell-based; settings: A549, 48 h
[14] = tested on: PC-3; assay: Cell cycle arrest in human PC3 cells assessed as accumulation at G0/G1 phase at 1 uM after 24 hrs by propidium iodide staining-based FACS flow cytometric analysis (reference value: 68.2%); format: functional; how it was run: as §1
[15] = tested on: HCT-116; assay: Antiproliferative activity against human HCT116 cells after 48 hrs by sulforhodamine B assay; format: functional, cell-based; settings: HCT-116, 48 h
[16] = tested on: PC-3; assay: Cell cycle arrest in human PC3 cells assessed as accumulation at S phase at 10 uM after 24 hrs by propidium iodide staining-based FACS flow cytometric analysis (reference value: 8.5%); format: functional; how it was run: as §1
[17] = tested on: PC-3; assay: Cell cycle arrest in human PC3 cells assessed as accumulation at M phase at 5 uM after 24 hrs by propidium iodide staining-based FACS flow cytometric analysis (reference value: 3%); format: functional; how it was run: as §1
[18] = tested on: MCF7; assay: Antiproliferative activity against human MCF7 cells after 48 hrs by sulforhodamine B assay; format: functional, cell-based; settings: MCF7, 48 h
[19] = tested on: THP-1; assay: Antiproliferative activity against human THP1 cells after 48 hrs by sulforhodamine B assay; format: functional, cell-based; settings: THP-1, 48 h
[20] = target: Transcription factor p65 (Homo sapiens) (UniProt Q04206); assay: Inhibition of NFkappaB p65 in nuclear extract of human PC3 cells assessed as reduction in binding to consensus DNA sequence at 10 uM after 24 hrs relative to control; format: cell-based; settings: PC-3
Transcription factor p65 (Homo sapiens), sequence (Q04206 whole entry): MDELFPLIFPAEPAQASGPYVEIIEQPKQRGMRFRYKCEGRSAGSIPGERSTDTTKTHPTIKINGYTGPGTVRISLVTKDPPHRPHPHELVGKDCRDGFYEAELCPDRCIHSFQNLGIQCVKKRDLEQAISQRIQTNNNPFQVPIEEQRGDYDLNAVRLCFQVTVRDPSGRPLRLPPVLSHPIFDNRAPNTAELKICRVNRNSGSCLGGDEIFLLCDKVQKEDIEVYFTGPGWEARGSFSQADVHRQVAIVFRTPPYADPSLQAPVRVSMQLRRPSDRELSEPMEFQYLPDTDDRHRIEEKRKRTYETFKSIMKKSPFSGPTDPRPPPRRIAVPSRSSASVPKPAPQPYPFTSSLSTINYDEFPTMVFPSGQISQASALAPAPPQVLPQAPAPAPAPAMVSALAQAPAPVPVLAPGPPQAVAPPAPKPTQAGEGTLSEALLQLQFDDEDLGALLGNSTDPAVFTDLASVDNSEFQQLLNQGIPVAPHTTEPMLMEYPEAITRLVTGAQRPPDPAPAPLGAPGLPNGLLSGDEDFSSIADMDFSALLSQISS
How it was run: (§2)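 PC-3 cells (5×10^6) treated 24 h at varied concentrations. Nuclear extract made by hypotonic lysis (HEPES/KOH pH 7.9) followed by high-salt extraction. Nuclear protein (20 µg) incubated overnight at 4 °C in wells carrying immobilized NF-κB DNA consensus element, then anti-p65 primary antibody 1 h and HRP secondary 1 h. Substrate 30 min, OD 450 nm, normalized to untreated control = 100%.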

[21] = target: Transcription factor p65 (Homo sapiens) (UniProt Q04206); assay: Inhibition of NFkappaB p65 in nuclear extract of human PC3 cells assessed as reduction in binding to consensus DNA sequence at 5 uM after 24 hrs relative to control; format: cell-based; settings: PC-3; how it was run: as §2
[22] = target: Transcription factor p65 (Homo sapiens) (UniProt Q04206); assay: Inhibition of NFkappaB p65 in nuclear extract of human PC3 cells assessed as reduction in binding to DNA response element after 24 hrs; format: cell-based; settings: PC-3; how it was run: as §2
[23] = target: Transcription factor p65 (Homo sapiens) (UniProt Q04206); assay: Inhibition of NFkappaB p65 in nuclear extract of human PC3 cells assessed as reduction in binding to consensus DNA sequence at 1 uM after 24 hrs relative to control; format: cell-based; settings: PC-3; how it was run: as §2

Row | Structure (SMILES) | IC50 [1] [µM] | IC50 [2] [µM] | IC50 [13] [µM] | IC50 [15] [µM] | IC50 [18] [µM] | IC50 [19] [µM] | further results
1 | CC1=C2[C@H]3OC(=O)C4(C[C@H](c5ccc(Br)cc5)N(c5ccccc5)O4)[C@@H]3CC[C@@]2(C)C=CC1=O (some centres not stated) | 0.1 | 100 | 100 | 100 | 0.8 | 0.3 | Activity [3]: 33.8%; Activity [4]: 55.8%; Activity [5]: 42.8%; Activity [6]: 1.3%; Activity [7]: 53.2%; Activity [8]: 34.7%; Activity [9]: Dose-dependent effect; Activity [10]: 1.6%; Activity [11]: 4.2%; Activity [12]: 4.4%; Activity [14]: 55.3%; Activity [16]: 4.9%; Activity [17]: 0.8%
2 | CC[C@@]1(O)C(=O)OCc2c1cc1n(c2=O)Cc2cc3ccccc3nc2-1 [CAMPTOTHECIN] |  |  |  |  |  |  | Activity [4]: 30.17%; Activity [8]: 60.44%; Activity [12]: 4.94%; Activity [17]: 4.76%
3 | CC1=C2[C@H]3OC(=O)C4(CC(c5ccccc5Cl)=NO4)[C@@H]3CC[C@@]2(C)C=CC1=O (some centres not stated) | 0.9 | 7.3 | 5.9 | 100 | 0.5 | 0.2 | 
4 | CC1=C2[C@H]3OC(=O)C4(C[C@H](c5ccc([N+](=O)[O-])cc5)N(c5ccccc5)O4)[C@@H]3CC[C@@]2(C)C=CC1=O (some centres not stated) | 0.5 | 14 | 66 | 100 | 0.7 | 0.1 | 
5 | COc1ccc([C@@H]2CC3(ON2c2ccccc2)C(=O)O[C@@H]2C4=C(C)C(=O)C=C[C@]4(C)CC[C@H]23)cc1Br (some centres not stated) | 0.1 | 100 | 2.7 | 45 | 50 | 100 | 
6 | CC1=C2[C@H]3OC(=O)C4(C[C@@H](c5ccc([N+](=O)[O-])cc5)N(c5ccccc5)O4)[C@@H]3CC[C@@]2(C)C=CC1=O (single isomer, unassigned) | 0.6 | 100 | 66 | 100 | 0.9 | 0.1 | 
7 | CC1=C2[C@H]3OC(=O)C4(C[C@H](c5cc(Cl)ccc5Cl)N(c5ccccc5)O4)[C@@H]3CC[C@@]2(C)C=CC1=O (some centres not stated) | 0.7 | 100 | 77 | 32 | 0.1 | 0.2 | 
8 | CC1=C2[C@H]3OC(=O)C4(C[C@H](c5cccc6ccccc56)N(c5ccccc5)O4)[C@@H]3CC[C@@]2(C)C=CC1=O (some centres not stated) | 0.6 | 100 | 1.4 | 100 | 14 | 100 | 
9 | CC1=C2[C@H]3OC(=O)C4(C[C@@H](c5cccc6ccccc56)N(c5ccccc5)O4)[C@@H]3CC[C@@]2(C)C=CC1=O (some centres not stated) | 0.7 | 100 | 3.3 | 100 | 82 | 59 | 
10 | CC1=C2[C@H]3OC(=O)C4(C[C@@H](c5ccc(Br)cc5)N(c5ccccc5)O4)[C@@H]3CC[C@@]2(C)C=CC1=O (some centres not stated) | 0.01 | 65 | 31 | 37 | 0.3 | 0.5 | Activity [3]: 25.6%; Activity [4]: 43.5%; inhibition [20]: 57%; Activity [5]: 67.9%; Activity [6]: 0.4%; Activity [7]: 3.1%; Activity [8]: 39.7%; Activity [9]: Dose-dependent effect; Activity [10]: 2%; Activity [11]: 6.2%; Activity [12]: 4.5%; inhibition [21]: 43%; Activity [14]: 60.9%; Activity [16]: 0.4%; Activity [17]: 1.2%; inhibition [22]: Dose-dependent effect; inhibition [23]: 20%
11 | CC1=C2[C@H]3OC(=O)C4(C[C@@H](c5cc(Cl)ccc5Cl)N(c5ccccc5)O4)[C@@H]3CC[C@@]2(C)C=CC1=O (some centres not stated) | 0.9 | 0.6 | 55 | 100 | 0.5 | 3.9 | 
12 | CC1=C2[C@H]3OC(=O)C4(C[C@H](c5cccc([N+](=O)[O-])c5)N(c5ccccc5)O4)[C@@H]3CC[C@@]2(C)C=CC1=O (some centres not stated) | 0.3 | 100 | 81 | 100 | 14 | 100 | 
13 | CC1=C2[C@H]3OC(=O)C4(CC(c5ccc([N+](=O)[O-])cc5)=NO4)[C@@H]3CC[C@@]2(C)C=CC1=O (some centres not stated) | 100 | 100 | 100 | 55 | 56 | 100 | 
14 | CC1=C2[C@H]3OC(=O)C4(C[C@@H](c5cc(F)cc(F)c5)N(c5ccccc5)O4)[C@@H]3CC[C@@]2(C)C=CC1=O (some centres not stated) | 1.4 | 100 | 14 | 28 | 3.9 | 0.8 | 
